We go through one compound from ChEMBL document CHEMBL3860038, “Discovery of (R,E)-N-(7-Chloro-1-(1-[4-(dimethylamino)but-2-enoyl]azepan-3-yl)-1H-benzo[d]imidazol-2-yl)-2-methylisonicotinamide (EGF816), a Novel, Potent, and WT Sparing Covalent Inhibitor of Oncogenic (L858R, ex19del) and Resistant (T790M) EGFR Mutants for the Treatment of EGFR Mutant …” (J Med Chem, 2016).

Data set [1] in a line: Inhibition of EGFR E746 to A750 deletion mutant phosphorylation in human patient derived HCC827 cells incubated for 3 hrs by ELISA method. The format is cell-based. The note with it: HCC827, 3 h. In short, it runs like this: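 HCC827 cells plated at 7500/well in 5% FBS/RPMI and left overnight at 37 °C. Then 3 h with a 12-point compound dilution series, no EGF stimulation. Lysed in Triton/protease/phosphatase-inhibitor buffer. Phospho-EGFR (Y1173) read by sandwich ELISA: anti-EGFR capture, anti-phospho-EGFR, anti-rabbit-HRP, chemiluminescence. IC50 from at least duplicates.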
For orientation: In an ELISA, binding on a coated surface is turned into a signal by an enzyme label.

Data set [2] can be described thus: Drug metabolism in human liver microsomes assessed as oxidation at 7-methyl groups. The format is ADME. (Liver microsomes are vesicles of endoplasmic reticulum, rich in cytochrome P450 enzymes.)
The target of data set [3] is Epidermal growth factor receptor (Homo sapiens, UniProt P00533). In words: Inhibition of wild type EGFR phosphorylation in human HaCaT cells incubated for 3 hrs by ELISA method. The data set is classed as cell-based.
Sequence of Epidermal growth factor receptor (Homo sapiens, UniProt P00533) (P00533 whole entry): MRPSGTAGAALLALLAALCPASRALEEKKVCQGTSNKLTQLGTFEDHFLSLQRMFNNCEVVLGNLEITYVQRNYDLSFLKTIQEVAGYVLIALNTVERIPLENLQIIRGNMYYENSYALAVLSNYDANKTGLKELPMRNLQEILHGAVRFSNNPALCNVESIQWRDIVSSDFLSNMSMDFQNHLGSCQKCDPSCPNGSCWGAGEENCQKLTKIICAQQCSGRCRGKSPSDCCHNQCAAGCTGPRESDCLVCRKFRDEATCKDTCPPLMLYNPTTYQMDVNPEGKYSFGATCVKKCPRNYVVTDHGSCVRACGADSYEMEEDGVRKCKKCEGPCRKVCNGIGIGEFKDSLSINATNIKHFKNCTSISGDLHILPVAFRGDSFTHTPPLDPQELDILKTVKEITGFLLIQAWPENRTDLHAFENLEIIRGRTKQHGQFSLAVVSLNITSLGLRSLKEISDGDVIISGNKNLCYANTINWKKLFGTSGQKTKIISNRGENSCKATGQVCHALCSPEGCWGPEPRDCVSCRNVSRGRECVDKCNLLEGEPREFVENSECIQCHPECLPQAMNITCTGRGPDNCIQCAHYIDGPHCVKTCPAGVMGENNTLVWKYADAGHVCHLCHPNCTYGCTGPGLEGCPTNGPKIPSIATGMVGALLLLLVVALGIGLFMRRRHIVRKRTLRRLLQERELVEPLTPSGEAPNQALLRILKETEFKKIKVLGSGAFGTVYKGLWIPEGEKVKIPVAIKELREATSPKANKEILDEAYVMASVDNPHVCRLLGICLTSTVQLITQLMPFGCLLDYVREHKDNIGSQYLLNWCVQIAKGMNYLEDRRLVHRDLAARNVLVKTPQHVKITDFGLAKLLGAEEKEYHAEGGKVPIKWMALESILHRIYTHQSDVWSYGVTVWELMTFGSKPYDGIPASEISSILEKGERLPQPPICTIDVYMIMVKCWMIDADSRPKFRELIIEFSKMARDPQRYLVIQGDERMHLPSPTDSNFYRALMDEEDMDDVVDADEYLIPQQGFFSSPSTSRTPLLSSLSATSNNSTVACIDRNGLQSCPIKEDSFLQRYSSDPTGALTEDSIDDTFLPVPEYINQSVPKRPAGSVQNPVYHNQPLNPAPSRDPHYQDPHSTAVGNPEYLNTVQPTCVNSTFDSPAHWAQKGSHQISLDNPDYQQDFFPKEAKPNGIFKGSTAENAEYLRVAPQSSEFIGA
Data set [4] in a line: Intrinsic clearance in human liver microsomes. The format is ADME. The note with it: read-out: CLH.
Data set [5] in a line: Drug metabolism in rat liver microsomes assessed as oxidation at 7-methyl groups. The format is ADME.
Data set [6] is described as follows: Clearance in balb/c mouse at 5 mg/kg, iv by liquid chromatography-tandem mass spectrometry. The data set is classed as ADME, organism-based. The note with it: in vivo. In short, it runs like this:
(§1)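 Rodent PK in male balb/c mice and male Wistar rats; plasma drug levels by LC-MS/MS. Mouse oral dosing at 20 mg/kg, with compounds given as a 0.5% methylcellulose/0.5% Tween 80 suspension or as solutions (PEG300/D5W, or ethanol/PEG300 with Solutol or D5W), depending on compound.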

Another data set deals with Cytochrome P450 2D6 (Homo sapiens, UniProt P10635). Put plainly: Inhibition of CYP2D6 (unknown origin). The format is ADME.
Sequence of Cytochrome P450 2D6 (P10635 whole entry): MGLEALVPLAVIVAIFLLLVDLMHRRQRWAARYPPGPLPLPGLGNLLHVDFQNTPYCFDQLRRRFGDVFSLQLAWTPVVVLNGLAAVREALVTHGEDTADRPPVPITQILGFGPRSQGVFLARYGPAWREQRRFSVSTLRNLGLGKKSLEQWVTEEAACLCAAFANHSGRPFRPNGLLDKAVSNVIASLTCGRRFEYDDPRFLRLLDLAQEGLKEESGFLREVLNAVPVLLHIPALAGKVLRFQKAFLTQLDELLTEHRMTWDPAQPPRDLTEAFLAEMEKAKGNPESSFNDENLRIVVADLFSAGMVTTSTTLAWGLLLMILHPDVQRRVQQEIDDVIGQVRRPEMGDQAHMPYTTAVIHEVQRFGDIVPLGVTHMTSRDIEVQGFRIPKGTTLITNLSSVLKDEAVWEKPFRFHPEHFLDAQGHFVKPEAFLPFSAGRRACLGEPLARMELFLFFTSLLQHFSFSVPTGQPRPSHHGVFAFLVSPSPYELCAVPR
The target in data set [7] is Epidermal growth factor receptor (Homo sapiens, UniProt P00533, L858R/T790M). Put plainly: Inhibition of EGFR L858R/T790M mutant phosphorylation in human patient derived H1975 cells incubated for 3 hrs by ELISA method. The format is cell-based.
Sequence of Epidermal growth factor receptor (Homo sapiens, UniProt P00533, L858R/T790M) (P00533 25-1210 T790M/L858R limits assumed): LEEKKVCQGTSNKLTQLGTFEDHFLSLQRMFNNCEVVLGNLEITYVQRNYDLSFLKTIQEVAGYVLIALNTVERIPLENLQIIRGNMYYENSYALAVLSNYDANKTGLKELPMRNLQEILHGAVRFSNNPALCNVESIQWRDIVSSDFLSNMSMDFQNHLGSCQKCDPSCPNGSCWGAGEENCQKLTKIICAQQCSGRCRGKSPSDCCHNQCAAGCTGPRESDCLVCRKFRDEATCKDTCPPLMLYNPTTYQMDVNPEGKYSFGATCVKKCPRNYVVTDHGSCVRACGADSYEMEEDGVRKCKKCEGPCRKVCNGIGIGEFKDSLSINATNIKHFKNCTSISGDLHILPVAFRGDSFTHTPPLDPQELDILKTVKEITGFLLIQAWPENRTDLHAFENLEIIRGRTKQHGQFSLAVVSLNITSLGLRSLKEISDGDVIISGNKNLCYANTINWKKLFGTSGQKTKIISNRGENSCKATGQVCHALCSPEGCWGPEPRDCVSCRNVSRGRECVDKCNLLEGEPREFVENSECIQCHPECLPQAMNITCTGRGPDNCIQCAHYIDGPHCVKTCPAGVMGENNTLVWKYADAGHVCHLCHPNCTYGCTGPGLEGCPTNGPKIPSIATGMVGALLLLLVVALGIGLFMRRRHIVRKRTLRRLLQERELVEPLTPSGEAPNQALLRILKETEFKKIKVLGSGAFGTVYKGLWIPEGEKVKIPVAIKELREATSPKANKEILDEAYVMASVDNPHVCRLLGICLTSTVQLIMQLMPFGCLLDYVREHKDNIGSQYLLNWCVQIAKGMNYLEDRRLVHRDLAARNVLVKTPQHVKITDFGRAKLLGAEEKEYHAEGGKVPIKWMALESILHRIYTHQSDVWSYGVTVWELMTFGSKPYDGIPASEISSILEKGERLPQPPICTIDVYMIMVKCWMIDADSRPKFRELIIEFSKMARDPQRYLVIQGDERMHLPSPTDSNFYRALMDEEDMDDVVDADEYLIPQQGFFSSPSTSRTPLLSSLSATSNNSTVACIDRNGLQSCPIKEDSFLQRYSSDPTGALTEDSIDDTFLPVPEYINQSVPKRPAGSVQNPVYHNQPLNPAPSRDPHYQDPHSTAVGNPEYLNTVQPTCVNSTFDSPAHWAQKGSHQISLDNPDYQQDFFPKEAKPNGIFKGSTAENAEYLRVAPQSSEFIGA
Data set [8] in a line: Drug metabolism in mouse liver microsomes assessed as oxidation at acrylate groups. The data set is classed as ADME.
Data set [9] in a line: Oral bioavailability in balb/c mouse at 20 mg/kg by liquid chromatography-tandem mass spectrometry. The format is ADME, organism-based. The note with it: in vivo. Summed up: as §1
Data set [10] in a line: Aqueous solubility of the compound at pH 6.8. The data set is classed as physicochemical.
Another data set concerns the target Cytochrome P450 2C9 (Homo sapiens, UniProt P11712). Put plainly: Inhibition of CYP2C9 (unknown origin). The data set is classed as ADME.
Data set [11] deals with Epidermal growth factor receptor (Homo sapiens, UniProt P00533, L858R). In words: Inhibition of EGFR L858R mutant phosphorylation in human patient derived H3255 cells incubated for 3 hrs by ELISA method. The format is cell-based.
Sequence of Epidermal growth factor receptor (Homo sapiens, UniProt P00533, L858R) (P00533 25-1210 L858R limits assumed): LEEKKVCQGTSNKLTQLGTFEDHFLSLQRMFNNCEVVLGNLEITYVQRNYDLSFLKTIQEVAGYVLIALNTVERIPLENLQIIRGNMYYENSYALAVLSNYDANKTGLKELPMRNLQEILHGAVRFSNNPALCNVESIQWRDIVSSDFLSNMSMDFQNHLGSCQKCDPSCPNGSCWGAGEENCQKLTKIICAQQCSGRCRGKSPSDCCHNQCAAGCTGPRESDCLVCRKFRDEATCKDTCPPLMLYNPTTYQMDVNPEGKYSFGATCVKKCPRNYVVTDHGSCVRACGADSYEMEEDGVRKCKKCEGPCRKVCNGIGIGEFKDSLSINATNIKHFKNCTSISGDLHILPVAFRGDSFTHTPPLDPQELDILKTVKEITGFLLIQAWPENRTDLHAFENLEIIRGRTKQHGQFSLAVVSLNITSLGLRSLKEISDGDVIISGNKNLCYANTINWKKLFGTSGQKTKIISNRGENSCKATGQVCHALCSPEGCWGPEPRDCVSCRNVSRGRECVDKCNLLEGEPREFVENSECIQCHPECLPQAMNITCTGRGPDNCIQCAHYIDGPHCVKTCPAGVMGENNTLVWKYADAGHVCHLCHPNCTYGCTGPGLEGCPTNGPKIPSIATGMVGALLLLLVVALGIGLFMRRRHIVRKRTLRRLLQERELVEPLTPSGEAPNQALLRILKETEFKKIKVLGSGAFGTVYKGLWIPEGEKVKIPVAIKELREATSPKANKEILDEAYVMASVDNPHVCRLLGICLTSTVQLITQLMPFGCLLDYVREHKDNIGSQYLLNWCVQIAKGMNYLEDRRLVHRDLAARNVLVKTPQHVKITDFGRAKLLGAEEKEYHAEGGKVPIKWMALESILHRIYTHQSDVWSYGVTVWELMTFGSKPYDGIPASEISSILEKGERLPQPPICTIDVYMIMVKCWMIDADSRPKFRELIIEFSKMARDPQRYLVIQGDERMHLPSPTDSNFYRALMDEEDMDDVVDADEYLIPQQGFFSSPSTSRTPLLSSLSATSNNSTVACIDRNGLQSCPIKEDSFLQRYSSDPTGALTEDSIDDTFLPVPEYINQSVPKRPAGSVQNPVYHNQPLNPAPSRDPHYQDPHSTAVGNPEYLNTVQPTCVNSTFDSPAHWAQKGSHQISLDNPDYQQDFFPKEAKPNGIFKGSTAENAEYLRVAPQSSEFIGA
A short description of data set [12]: Intrinsic clearance in mouse liver microsomes. The format is ADME. The note with it: read-out: CLH.
Data set [13] in a line: AUC in balb/c mouse at 20 mg/kg, po by liquid chromatography-tandem mass spectrometry. The data set is classed as ADME, organism-based. The note with it: in vivo. Summed up:
as §1

Another data set concerns the target Cytochrome P450 3A4 (Homo sapiens, UniProt P08684). Put plainly: Inhibition of CYP3A4 (unknown origin). The data set is classed as ADME.
The nature of data set [14]: Drug metabolism in rat liver microsomes assessed as oxidation at acrylate groups. The data set is classed as ADME.
The nature of data set [15]: Drug metabolism in human liver microsomes assessed as oxidation at acrylate groups. The data set is classed as ADME.
Data set [16] is described as follows: Glutathione reactivity assessed as GSH adduct formation incubated for 1 hr using 10 mM glutathione. Summed up:
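Compound incubated 1 h with 10 mM glutathione; GSH adduct formation measured.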

The nature of data set [17]: Drug metabolism in mouse liver microsomes assessed as oxidation at 7-methyl groups. The data set is classed as ADME.

Molecules are shown by their SMILES.

Sequence of Cytochrome P450 2C9 (P11712 whole entry): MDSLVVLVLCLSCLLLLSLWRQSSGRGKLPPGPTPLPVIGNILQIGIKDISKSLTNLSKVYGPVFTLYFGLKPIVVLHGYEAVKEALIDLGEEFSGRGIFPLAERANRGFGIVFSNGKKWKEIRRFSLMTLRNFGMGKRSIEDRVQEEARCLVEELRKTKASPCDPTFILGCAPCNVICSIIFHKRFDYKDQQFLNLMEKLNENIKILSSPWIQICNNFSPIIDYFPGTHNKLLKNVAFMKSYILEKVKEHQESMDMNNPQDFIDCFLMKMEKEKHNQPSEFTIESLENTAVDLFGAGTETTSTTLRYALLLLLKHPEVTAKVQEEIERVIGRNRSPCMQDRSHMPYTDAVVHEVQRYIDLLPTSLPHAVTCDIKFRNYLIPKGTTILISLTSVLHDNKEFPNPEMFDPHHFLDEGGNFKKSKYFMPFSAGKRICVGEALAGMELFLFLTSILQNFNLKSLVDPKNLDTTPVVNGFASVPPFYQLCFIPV
Sequence of Cytochrome P450 3A4 (P08684 whole entry): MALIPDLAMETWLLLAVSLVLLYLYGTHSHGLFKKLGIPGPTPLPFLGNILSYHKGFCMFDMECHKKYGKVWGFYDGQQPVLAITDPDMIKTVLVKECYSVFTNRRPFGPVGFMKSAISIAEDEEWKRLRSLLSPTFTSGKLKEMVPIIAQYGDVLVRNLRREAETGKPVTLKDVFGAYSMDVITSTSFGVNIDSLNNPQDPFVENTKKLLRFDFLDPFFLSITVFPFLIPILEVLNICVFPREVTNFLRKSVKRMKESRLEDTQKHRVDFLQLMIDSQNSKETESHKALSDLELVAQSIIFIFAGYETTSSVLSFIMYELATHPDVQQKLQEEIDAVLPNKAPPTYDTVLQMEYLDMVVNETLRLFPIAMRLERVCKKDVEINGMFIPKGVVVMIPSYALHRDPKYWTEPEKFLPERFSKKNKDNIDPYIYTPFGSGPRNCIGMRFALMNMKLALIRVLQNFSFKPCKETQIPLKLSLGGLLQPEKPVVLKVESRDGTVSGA

With `C=CC(=O)N1CCCC[C@@H](n2c(NC(=O)c3cccc(C(F)(F)F)c3)nc3cccc(C)c32)C1`, the 50% inhibitory concentration (IC50) – broadly, the midpoint of a concentration-inhibition curve – in [1] is 3.93 nM; in data set [3], 250 nM; at Cytochrome P450 2D6 it was > 25 µM; in data set [7], 1.39 nM; at Cytochrome P450 2C9, 3.4 µM; in data set [11] it was 14.8 nM. The compound further registered an IC50 against Cytochrome P450 3A4 of 3.5 µM. Further, the Drug metabolism entry was “Metabolite_Detected” in data set [2]; “Metabolite_Detected” in [5]; “Metabolite_Detected” in data set [8]; “Metabolite_Detected” in [14]; “Metabolite_Detected” in data set [15]; < 5% in [16]. Also, the Drug metabolism result in [17] is listed as “Metabolite_Detected”. The microsomal CLint stood at 83 µL/min/mg in data set [4] and 245 µL/min/mg in data set [12]. The clearance (usually the rate of elimination divided by the concentration) in data set [6] was 54 mL/min/kg. In addition, the bioavailability (commonly dose-corrected exposure relative to a reference, in per cent) in data set [9] stood at 6%. Besides, the solubility (usually how much of the substance goes into solution per volume) in [10] was < 2 µM. In [13], the AUC (usually the area under the concentration-time curve, a measure of exposure) was 0.808 µM·h.
